# Results published in PMC5114172 (Journal of applied toxicology : JAT, 2016).
# Tests used:
# PBMCs = test: IL-1β secretion assay; assay type: cell-based, human; details: donor F173, 6 day
# In short: (§1)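 NK cells, MD-PBMCs, PBMCs or granulocytes (1.5 million/mL) or PBMC+granulocytes (0.75 million/mL each), per donor, exposed 24 h, 48 h or 6 days to 0.05–5 μM test compound diluted from DMSO stock, with DMSO controls. Supernatants kept at −70 °C. IL-1β by sandwich ELISA: HRP detection antibody, acid-stopped substrate, A450 against standards. Detection limit 3 pg/mL; triplicates; ANOVA then t test versus control, p<0.05.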
# PBMCs plus Granulocytes = test: IL-1β secretion assay; assay type: cell-based, human; details: for Interleukin 1 beta secreted: PBMCs plus Granulocytes
# In short: as §1
compound,measurement,setting,value
"CCC[CH2][Sn][CH2]CCC [DBT, Dibutyltin]",Interleukin 1 beta secreted,PBMCs; 0.25 μM DBT,453 ± 16 ng/mL
same,Interleukin 1 beta secreted,PBMCs; 0.5 μM DBT,932 ± 8 ng/mL
same,Interleukin 1 beta secreted,PBMCs; 1 μM DBT,690 ± 15 ng/mL
same,Interleukin 1 beta secreted,PBMCs; 2.5 μM DBT,181 ± 8 ng/mL
same,Interleukin 1 beta secreted,PBMCs; 5 μM DBT,145 ± 2 ng/mL
same,Interleukin 1 beta secreted,"PBMCs plus Granulocytes; donor F148, 24 h, 0.05 μM DBT",4217 ± 397 pg/mL
same,Interleukin 1 beta secreted,"PBMCs plus Granulocytes; donor F148, 24 h, 0.1 μM DBT",3060 ± 191 pg/mL
same,Interleukin 1 beta secreted,"PBMCs plus Granulocytes; donor F148, 24 h, 0.25 μM DBT",3344 ± 212 pg/mL
same,Interleukin 1 beta secreted,"PBMCs plus Granulocytes; donor F148, 24 h, 0.5 μM DBT",7275 ± 2061 pg/mL
same,Interleukin 1 beta secreted,"PBMCs plus Granulocytes; donor F148, 24 h, 1 μM DBT",2011 ± 148 pg/mL
same,Interleukin 1 beta secreted,"PBMCs plus Granulocytes; donor F148, 24 h, 2.5 μM DBT",736 ± 552 pg/mL
same,Interleukin 1 beta secreted,"PBMCs plus Granulocytes; donor F148, 24 h, 5 μM DBT",197 ± 78 pg/mL
same,Interleukin 1 beta secreted,"PBMCs plus Granulocytes; donor F148, 48 h, 0.05 μM DBT",646 ± 25 pg/mL
same,Interleukin 1 beta secreted,"PBMCs plus Granulocytes; donor F148, 48 h, 0.1 μM DBT",864 ± 11 pg/mL
same,Interleukin 1 beta secreted,"PBMCs plus Granulocytes; donor F148, 48 h, 0.25 μM DBT",1017 ± 76 pg/mL
same,Interleukin 1 beta secreted,"PBMCs plus Granulocytes; donor F148, 48 h, 0.5 μM DBT",1191 ± 200 pg/mL
same,Interleukin 1 beta secreted,"PBMCs plus Granulocytes; donor F148, 48 h, 1 μM DBT",491 ± 26 pg/mL
same,Interleukin 1 beta secreted,"PBMCs plus Granulocytes; donor F148, 6 day, 0.5 μM DBT",3 ± 1 pg/mL
same,Interleukin 1 beta secreted,"PBMCs plus Granulocytes; donor F154, 24 h, 0.05 μM DBT",1364 ± 181 pg/mL
same,Interleukin 1 beta secreted,"PBMCs plus Granulocytes; donor F154, 24 h, 0.1 μM DBT",1059 ± 141 pg/mL
same,Interleukin 1 beta secreted,"PBMCs plus Granulocytes; donor F154, 24 h, 0.25 μM DBT",835 ± 38 pg/mL
same,Interleukin 1 beta secreted,"PBMCs plus Granulocytes; donor F154, 24 h, 0.5 μM DBT",538 ± 33 pg/mL
same,Interleukin 1 beta secreted,"PBMCs plus Granulocytes; donor F154, 24 h, 1 μM DBT",386 ± 157 pg/mL
same,Interleukin 1 beta secreted,"PBMCs plus Granulocytes; donor F154, 48 h, 0.05 μM DBT",358 ± 88 pg/mL
same,Interleukin 1 beta secreted,"PBMCs plus Granulocytes; donor F154, 48 h, 0.1 μM DBT",346 ± 40 pg/mL
same,Interleukin 1 beta secreted,"PBMCs plus Granulocytes; donor F154, 48 h, 0.25 μM DBT",372 ± 47 pg/mL
same,Interleukin 1 beta secreted,"PBMCs plus Granulocytes; donor F154, 48 h, 0.5 μM DBT",372 ± 24 pg/mL
same,Interleukin 1 beta secreted,"PBMCs plus Granulocytes; donor F154, 48 h, 1 μM DBT",322 ± 11 pg/mL
same,Interleukin 1 beta secreted,"PBMCs plus Granulocytes; donor F154, 48 h, 2.5 μM DBT",321 ± 35 pg/mL
same,Interleukin 1 beta secreted,"PBMCs plus Granulocytes; donor F154, 48 h, 5 μM DBT",321 ± 20 pg/mL
same,Interleukin 1 beta secreted,"PBMCs plus Granulocytes; donor F154, 6 day, 0.05 μM DBT",65 ± 34 pg/mL
same,Interleukin 1 beta secreted,"PBMCs plus Granulocytes; donor F154, 6 day, 0.1 μM DBT",31 ± 16 pg/mL
same,Interleukin 1 beta secreted,"PBMCs plus Granulocytes; donor F154, 6 day, 0.25 μM DBT",8 ± 1 pg/mL
same,Interleukin 1 beta secreted,"PBMCs plus Granulocytes; donor F154, 6 day, 0.5 μM DBT",11 ± 0 pg/mL
same,Interleukin 1 beta secreted,"PBMCs plus Granulocytes; donor F154, 6 day, 1 μM DBT",10 ± 0 pg/mL
same,Interleukin 1 beta secreted,"PBMCs plus Granulocytes; donor F154, 6 day, 2.5 μM DBT",3 ± 0 pg/mL
same,Interleukin 1 beta secreted,"PBMCs plus Granulocytes; donor F159, 24 h, 0.05 μM DBT",438 ± 18 pg/mL
same,Interleukin 1 beta secreted,"PBMCs plus Granulocytes; donor F159, 24 h, 0.1 μM DBT",375 ± 28 pg/mL
same,Interleukin 1 beta secreted,"PBMCs plus Granulocytes; donor F159, 24 h, 0.25 μM DBT",648 ± 18 pg/mL
same,Interleukin 1 beta secreted,"PBMCs plus Granulocytes; donor F159, 24 h, 0.5 μM DBT",620 ± 40 pg/mL
same,Interleukin 1 beta secreted,"PBMCs plus Granulocytes; donor F159, 24 h, 1 μM DBT",617 ± 74 pg/mL
same,Interleukin 1 beta secreted,"PBMCs plus Granulocytes; donor F159, 24 h, 2.5 μM DBT",87 ± 12 pg/mL
same,Interleukin 1 beta secreted,"PBMCs plus Granulocytes; donor F159, 48 h, 0.05 μM DBT",109 ± 93 pg/mL
same,Interleukin 1 beta secreted,"PBMCs plus Granulocytes; donor F159, 48 h, 0.1 μM DBT",48 ± 8 pg/mL
same,Interleukin 1 beta secreted,"PBMCs plus Granulocytes; donor F159, 48 h, 0.25 μM DBT",141 ± 16 pg/mL
same,Interleukin 1 beta secreted,"PBMCs plus Granulocytes; donor F159, 48 h, 0.5 μM DBT",226 ± 16 pg/mL
same,Interleukin 1 beta secreted,"PBMCs plus Granulocytes; donor F159, 48 h, 1 μM DBT",311 ± 39 pg/mL
same,Interleukin 1 beta secreted,"PBMCs plus Granulocytes; donor F159, 48 h, 2.5 μM DBT",505 ± 54 pg/mL
same,Interleukin 1 beta secreted,"PBMCs plus Granulocytes; donor F159, 48 h, 5 μM DBT",192 ± 15 pg/mL
same,Interleukin 1 beta secreted,"PBMCs plus Granulocytes; donor F159, 6 day, 0.05 μM DBT",3 ± 2 pg/mL
same,Interleukin 1 beta secreted,"PBMCs plus Granulocytes; donor F159, 6 day, 0.1 μM DBT",3 ± 2 pg/mL
same,Interleukin 1 beta secreted,"PBMCs plus Granulocytes; donor F159, 6 day, 0.5 μM DBT",5 ± 1 pg/mL
same,Interleukin 1 beta secreted,"PBMCs plus Granulocytes; donor F159, 6 day, 1 μM DBT",5 ± 1 pg/mL
same,Interleukin 1 beta secreted,"PBMCs plus Granulocytes; donor F159, 6 day, 2.5 μM DBT",7 ± 1 pg/mL
same,Interleukin 1 beta secreted,"PBMCs plus Granulocytes; donor F173, 24 h, 0.05 μM DBT",150 ± 26 pg/mL
same,Interleukin 1 beta secreted,"PBMCs plus Granulocytes; donor F173, 24 h, 0.1 μM DBT",168 ± 34 pg/mL
same,Interleukin 1 beta secreted,"PBMCs plus Granulocytes; donor F173, 24 h, 0.25 μM DBT",146 ± 12 pg/mL
same,Interleukin 1 beta secreted,"PBMCs plus Granulocytes; donor F173, 24 h, 0.5 μM DBT",165 ± 13 pg/mL
same,Interleukin 1 beta secreted,"PBMCs plus Granulocytes; donor F173, 24 h, 1 μM DBT",632 ± 19 pg/mL
same,Interleukin 1 beta secreted,"PBMCs plus Granulocytes; donor F173, 24 h, 2.5 μM DBT",287 ± 22 pg/mL
same,Interleukin 1 beta secreted,"PBMCs plus Granulocytes; donor F173, 24 h, 5 μM DBT",140 ± 10 pg/mL
same,Interleukin 1 beta secreted,"PBMCs plus Granulocytes; donor F173, 48 h, 0.05 μM DBT",57 ± 35 pg/mL
same,Interleukin 1 beta secreted,"PBMCs plus Granulocytes; donor F173, 48 h, 0.1 μM DBT",17 ± 2 pg/mL
same,Interleukin 1 beta secreted,"PBMCs plus Granulocytes; donor F173, 48 h, 0.25 μM DBT",42 ± 6 pg/mL
same,Interleukin 1 beta secreted,"PBMCs plus Granulocytes; donor F173, 48 h, 0.5 μM DBT",32 ± 1 pg/mL
same,Interleukin 1 beta secreted,"PBMCs plus Granulocytes; donor F173, 48 h, 1 μM DBT",160 ± 2 pg/mL
same,Interleukin 1 beta secreted,"PBMCs plus Granulocytes; donor F173, 48 h, 2.5 μM DBT",124 ± 3 pg/mL
same,Interleukin 1 beta secreted,"PBMCs plus Granulocytes; donor F173, 48 h, 5 μM DBT",63 ± 1 pg/mL
same,average of the maximum fold increase in IL-β secretion,"PBMCs plus Granulocytes; PBMCs+granulocytes, 24 h, across donors",3.8 fold
same,fold increase in IL-1β secretion,"PBMCs plus Granulocytes; PBMCs+granulocytes, donor F159, 24 h, 0.25 μM DBT",1.9 fold
same,fold increase in IL-1β secretion,"PBMCs plus Granulocytes; PBMCs+granulocytes, donor F159, 24 h, 0.5 μM DBT",1.8 fold
same,fold increase in IL-1β secretion,"PBMCs plus Granulocytes; PBMCs+granulocytes, donor F159, 24 h, 1 μM DBT",1.8 fold
same,fold increase in IL-1β secretion,"PBMCs plus Granulocytes; PBMCs+granulocytes, donor F159, 48 h, 0.25 μM DBT",35 fold
same,fold increase in IL-1β secretion,"PBMCs plus Granulocytes; PBMCs+granulocytes, donor F159, 48 h, 0.5 μM DBT",56 fold
same,fold increase in IL-1β secretion,"PBMCs plus Granulocytes; PBMCs+granulocytes, donor F159, 48 h, 1 μM DBT",77 fold
